From ChEMBL document CHEMBL3992547, “Antimicrobial activity of rhodanine-3-acetic acid derivatives” (Bioorg Med Chem, 2017)
Converted amounts (≈) assume the structure as drawn. The source made the active and inactive calls. No cut-off for these calls is given here.

Legend:
[1] = tested on: Mycobacterium tuberculosis; experiment: Antimycobacterial activity against Mycobacterium tuberculosis H37Rv 331/88 measured after 14 days by micromethod; format: functional; conditions: H37Rv 331/88, 336 h
[2] = tested on: Mycobacterium tuberculosis; experiment: Antimycobacterial activity against Mycobacterium tuberculosis H37Rv 331/88 measured after 21 days by micromethod; format: functional; conditions: H37Rv 331/88, 504 h
Mycobacterium avium [3] = experiment: Antimycobacterial activity against Mycobacterium avium 330/88 measured after 14 days by micromethod; format: functional; conditions: 330/88, 336 h
Mycobacterium avium [4] = experiment: Antimycobacterial activity against Mycobacterium avium 330/88 measured after 21 days by micromethod; format: functional; conditions: 330/88, 504 h
Mycobacterium kansasii [5] = experiment: Antimycobacterial activity against Mycobacterium kansasii isolate 235/80 after 7 days by micromethod; format: functional; conditions: isolate 235/80, 168 h
Mycobacterium kansasii [6] = experiment: Antimycobacterial activity against Mycobacterium kansasii isolate 235/80 after 14 days by micromethod; format: functional; conditions: isolate 235/80, 336 h
Mycobacterium kansasii [7] = experiment: Antimycobacterial activity against Mycobacterium kansasii isolate 235/80 after 21 days by micromethod; format: functional; conditions: isolate 235/80, 504 h
Mycobacterium kansasii [8] = experiment: Antimycobacterial activity against Mycobacterium kansasii isolate 6509/96 after 7 days by micromethod; format: functional; conditions: isolate 6509/96, 168 h
Mycobacterium kansasii [9] = experiment: Antimycobacterial activity against Mycobacterium kansasii isolate 6509/96 after 14 days by micromethod; format: functional; conditions: isolate 6509/96, 336 h
Mycobacterium kansasii [10] = experiment: Antimycobacterial activity against Mycobacterium kansasii isolate 6509/96 after 21 days by micromethod; format: functional; conditions: isolate 6509/96, 504 h
[11] = Solubility of the compound in Sula's semisynthetic medium up to 1 mM; format: physicochemical
Staphylococcus aureus [12] = experiment: Antibacterial activity against Staphylococcus aureus CCM 4516/08 incubated for 24 hrs under dark condition by microdilution broth assay; format: functional; conditions: CCM 4516/08, 24 h
Outline: (§1)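 Broth microdilution per M07-A07, modified, in Mueller-Hinton broth adjusted to pH 7.4 (±0.2). Inoculum is prepared in sterile water to McFarland 0.5 (1.5 × 10⁸ CFU/mL). Plates are incubated in the dark at 35 °C in humid air. MIC is read after 24 and 48 h as at least 95% growth reduction versus control (IC₉₅).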

Staphylococcus aureus [13] = experiment: Antibacterial activity against Staphylococcus aureus CCM 4516/08 incubated for 48 hrs under dark condition by microdilution broth assay; format: functional; conditions: CCM 4516/08, 48 h; outline: as §1
Staphylococcus aureus [14] = experiment: Antibacterial activity against methicillin-resistant Staphylococcus aureus H 5996/08 incubated for 24 hrs under dark condition by microdilution broth assay; format: functional; conditions: H 5996/08, 24 h
Outline: (§2)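 Microdilution broth method modified per M07-A07, in Mueller-Hinton broth adjusted to pH 7.4 (±0.2). Inoculum made in sterile water to 0.5 McFarland (1.5 × 10⁸ CFU/mL). Plates incubated in the dark at 35 °C in a humid atmosphere, with reads at 24 and 48 h. MIC taken as at least 95% growth reduction (IC₉₅) versus control.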

Staphylococcus aureus [15] = experiment: Antibacterial activity against methicillin-resistant Staphylococcus aureus H 5996/08 incubated for 48 hrs under dark condition by microdilution broth assay; format: functional; conditions: H 5996/08, 48 h; outline: as §2
[16] = tested on: Staphylococcus epidermidis; experiment: Antibacterial activity against Staphylococcus epidermidis H 6966/08 incubated for 24 hrs under dark condition by microdilution broth assay; format: functional; conditions: H 6966/08, 24 h; outline: as §1
[17] = tested on: Staphylococcus epidermidis; experiment: Antibacterial activity against Staphylococcus epidermidis H 6966/08 incubated for 48 hrs under dark condition by microdilution broth assay; format: functional; conditions: H 6966/08, 48 h; outline: as §1
Escherichia coli [18] = experiment: Antibacterial activity against Escherichia coli CCM 4517 incubated for 24 hrs under dark condition by microdilution broth assay; format: functional; conditions: CCM 4517, 24 h; outline: as §1
Escherichia coli [19] = experiment: Antibacterial activity against Escherichia coli CCM 4517 incubated for 48 hrs under dark condition by microdilution broth assay; format: functional; conditions: CCM 4517, 48 h; outline: as §1
Klebsiella pneumoniae [20] = experiment: Antibacterial activity against Klebsiella pneumoniae D 11750/08 up to 500 uM incubated for 24 to 48 hrs under dark condition by microdilution broth assay; format: functional; outline: as §1
Klebsiella pneumoniae [21] = experiment: Antibacterial activity against ESBL positive Klebsiella pneumoniae J 14368/08 up to 500 uM incubated for 24 to 48 hrs under dark condition by microdilution broth assay; format: functional; outline: as §1
Pseudomonas aeruginosa = experiment: Antibacterial activity against Pseudomonas aeruginosa CCM 1961 up to 500 uM incubated for 24 to 48 hrs under dark condition by microdilution broth assay; format: functional; outline: as §1
Pichia kudriavzevii = experiment: Antifungal activity against Candida krusei E28 after 24 to 48 hrs hrs by microdilution broth assay; format: functional
Outline: (§3)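 Broth microdilution per CLSI M27-A3 and M38-A2 in RPMI 1640 with glutamine, buffered to pH 7.0 with MOPS. Compounds are diluted in DMSO. Final inoculum is 5 × 10³ CFU/mL for yeasts and 0.5–5 × 10⁴ CFU/mL for moulds. Plates are incubated in the dark at 35 °C in humid air and read visually and/or at 540 nm after 24 and 48 h. MIC is ≥80% growth reduction (IC₈₀) for yeasts and ≥50% (IC₅₀) for filamentous fungi.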

Lichtheimia corymbifera = experiment: Antifungal activity against Absidia corymbifera 272 after 24 to 48 hrs hrs by microdilution broth assay; format: functional; outline: as §3
Enterococcus [22] = experiment: Antibacterial activity against Enterococcus sp. J 14365/08 incubated for 24 hrs under dark condition by microdilution broth assay; conditions: J 14365/08, 24 h
Enterococcus [23] = experiment: Antibacterial activity against Enterococcus sp. J 14365/08 incubated for 48 hrs under dark condition by microdilution broth assay; conditions: J 14365/08, 48 h

Row | SMILES | MIC [1] [µM] | MIC [2] [µM] | MIC (Mycobacterium avium [3]) [µM] | MIC (Mycobacterium avium [4]) [µM] | MIC (Mycobacterium kansasii [5]) [µM] | MIC (Mycobacterium kansasii [6]) [µM] | MIC (Mycobacterium kansasii [7]) [µM] | MIC (Mycobacterium kansasii [8]) [µM] | MIC (Mycobacterium kansasii [9]) [µM] | MIC (Mycobacterium kansasii [10]) [µM] | solubility [11] | MIC95 (Staphylococcus aureus [12]) [µM] | MIC95 (Staphylococcus aureus [13]) [µM] | MIC95 (Staphylococcus aureus [14]) [µM] | MIC95 (Staphylococcus aureus [15]) [µM] | Activity (Klebsiella pneumoniae [20]) | Activity (Klebsiella pneumoniae [21]) | Activity (Pseudomonas aeruginosa) | Activity (Pichia kudriavzevii) | Activity (Lichtheimia corymbifera) | further results
1 | O=C(O)CN1C(=O)/C(=C/c2cc(Br)ccc2O)SC1=S | 32 (≈ 12 µg/mL) | 62.5 (≈ 23.4 µg/mL) | 62.5 (≈ 23.4 µg/mL) | 62.5 (≈ 23.4 µg/mL) | 62.5 (≈ 23.4 µg/mL) | 62.5 (≈ 23.4 µg/mL) | 62.5 (≈ 23.4 µg/mL) | 62.5 (≈ 23.4 µg/mL) | 125 (≈ 46.8 µg/mL) | 250 (≈ 93.6 µg/mL) | Soluble | 250 (≈ 93.6 µg/mL) | 250 (≈ 93.6 µg/mL) | 125 (≈ 46.8 µg/mL) | 125 (≈ 46.8 µg/mL) | inactive | inactive | inactive | inactive | inactive | MIC95 [16]: 62.5 µM (≈ 23.4 µg/mL); MIC95 [17]: 62.5 µM (≈ 23.4 µg/mL); MIC95 (Escherichia coli [18]): 500 µM (≈ 187 µg/mL); MIC95 (Escherichia coli [19]): 500 µM (≈ 187 µg/mL); MIC95 (Enterococcus [22]): 500 µM (≈ 187 µg/mL); MIC95 (Enterococcus [23]): 500 µM (≈ 187 µg/mL)
2 | O=C(CN1C(=O)CSC1=S)Nc1ccc([N+](=O)[O-])cc1 | 500 (≈ 156 µg/mL) | 500 (≈ 156 µg/mL) | 1000 (≈ 311 µg/mL) | 1000 (≈ 311 µg/mL) | 500 (≈ 156 µg/mL) | 500 (≈ 156 µg/mL) | 1000 (≈ 311 µg/mL) | 500 (≈ 156 µg/mL) | 500 (≈ 156 µg/mL) | 1000 (≈ 311 µg/mL) | Soluble | 500 (≈ 156 µg/mL) | 500 (≈ 156 µg/mL) | 500 (≈ 156 µg/mL) | 500 (≈ 156 µg/mL) | inactive | inactive | inactive | inactive | inactive | MIC95 [16]: 250 µM (≈ 77.8 µg/mL); MIC95 [17]: 250 µM (≈ 77.8 µg/mL); MIC95 (Escherichia coli [18]): > 500 µM; MIC95 (Escherichia coli [19]): > 500 µM; MIC95 (Enterococcus [22]): 250 µM (≈ 77.8 µg/mL); MIC95 (Enterococcus [23]): 250 µM (≈ 77.8 µg/mL)
3 | O=C(CN1C(=O)CSC1=S)Oc1ccccc1 | 1000 (≈ 267 µg/mL) | 1000 (≈ 267 µg/mL) | 1000 (≈ 267 µg/mL) | 1000 (≈ 267 µg/mL) | 500 (≈ 134 µg/mL) | 1000 (≈ 267 µg/mL) | 1000 (≈ 267 µg/mL) | 500 (≈ 134 µg/mL) | 1000 (≈ 267 µg/mL) | 1000 (≈ 267 µg/mL) | Soluble | > 125 | > 125 | > 125 | > 125 | inactive | inactive | inactive | inactive | inactive | MIC95 [16]: > 125 µM; MIC95 [17]: > 125 µM; MIC95 (Escherichia coli [18]): > 125 µM; MIC95 (Escherichia coli [19]): > 125 µM; MIC95 (Enterococcus [22]): 125 µM (≈ 33.4 µg/mL); MIC95 (Enterococcus [23]): > 125 µM
4 | O=C(CN1C(=O)/C(=C/c2cc(Br)ccc2O)SC1=S)Nc1ccc(Cl)cc1 | 32 (≈ 15.5 µg/mL) | 62.5 (≈ 30.2 µg/mL) | 500 (≈ 242 µg/mL) | 500 (≈ 242 µg/mL) | 500 (≈ 242 µg/mL) | > 500 | > 500 | 125 (≈ 60.5 µg/mL) | 250 (≈ 121 µg/mL) | 500 (≈ 242 µg/mL) | Soluble | 500 (≈ 242 µg/mL) | 500 (≈ 242 µg/mL) | 500 (≈ 242 µg/mL) | 500 (≈ 242 µg/mL) | inactive | inactive | inactive | inactive | inactive | MIC95 [16]: 500 µM (≈ 242 µg/mL); MIC95 [17]: 500 µM (≈ 242 µg/mL); MIC95 (Escherichia coli [18]): > 500 µM; MIC95 (Escherichia coli [19]): > 500 µM; MIC95 (Enterococcus [22]): 500 µM (≈ 242 µg/mL); MIC95 (Enterococcus [23]): 500 µM (≈ 242 µg/mL)
5 | Cc1ccc(NC(=O)CN2C(=O)CSC2=S)cc1 | 500 (≈ 140 µg/mL) | 500 (≈ 140 µg/mL) | 1000 (≈ 280 µg/mL) | > 1000 | 250 (≈ 70.1 µg/mL) | 500 (≈ 140 µg/mL) | 500 (≈ 140 µg/mL) | 500 (≈ 140 µg/mL) | 500 (≈ 140 µg/mL) | 500 (≈ 140 µg/mL) | Soluble | – | – | – | – | inactive | inactive | inactive | inactive | inactive | –
6 | COc1ccc(NC(=O)CN2C(=O)CSC2=S)cc1 | 500 (≈ 148 µg/mL) | 1000 (≈ 296 µg/mL) | 1000 (≈ 296 µg/mL) | > 1000 | 500 (≈ 148 µg/mL) | 500 (≈ 148 µg/mL) | 1000 (≈ 296 µg/mL) | 500 (≈ 148 µg/mL) | 500 (≈ 148 µg/mL) | 1000 (≈ 296 µg/mL) | Soluble | – | – | – | – | inactive | inactive | inactive | inactive | inactive | –
